Measurements: ChEMBL document CHEMBL4765352, “Discovery of AdipoRon analogues as novel AMPK activators without inhibiting mitochondrial complex I” (Eur J Med Chem, 2020)
Calls of active or inactive are those of the source. The calls are words filed in the database; no cut-off is given here.

Tests used:
Homo sapiens [1] = species: Homo sapiens; assay: Activation of AMPK alpha1/beta1/gamma1 (unknown origin)
A549 [2] = assay: Activation of AMPK in human A549 cells harboring mutant LKB1; type: cell-based
Mus musculus [3] = species: Mus musculus; assay: Improvement in lipid homeostasis in db/db mouse assessed as effect on serum total cholesterol level; type: functional, organism-based
Mus musculus [4] = species: Mus musculus; assay: Improvement in lipid homeostasis in db/db mouse assessed as effect on serum triglyceride level; type: functional, organism-based
C2C12 [5] = assay: Activation of AMPK in mouse C2C12 cells with SiRNA-induced LKB1 knock down assessed as increase in AMPK phosphorylation; type: cell-based
C2C12 [6] = assay: Cytotoxicity against mouse C2C12 cells assessed as reduction in cell viability at 5 to 20 uM incubated for 24 to 72 hrs by MTT assay; type: cell-based; conditions: c2c12, 20 µM, dose lower 5 µM, time lower 24 hrs, dose upper 20 µM, time upper 72 hrs
How it was run: (§1)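 MTT viability assay in C2C12, HepG2 and A549 cells. Exposure was 24 h or 72 h for C2C12 and 72 h for HepG2 and A549. Three replicates per group, compared with the 0 μM group by Student's t test.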

[7] = Toxicity in db/db mouse assessed as effect on serum ALT level at 100 mg/kg, ig administered for 10 weeks; type: organism-based; conditions: in vivo, po, 1680 h
How it was run: (§2)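 db/db mice, 5 weeks old, grouped by matching baseline blood glucose and body weight. Dosed intragastrically once daily at 100 mg/kg in 0.5% methylcellulose; vehicle-treated db/db and db/m mice served as controls. Body weight and fasting blood glucose measured weekly. Serum ALT and AST measured after 10 weeks. Data given as mean ± SEM.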

Mus musculus [8] = assay: Activation of AMPK in normal lean C57BL/6 mouse assessed as increase in phosphorylated ACC level in skeletal muscle at 100 mg/kg, ig administered for 4 weeks by Western blot analysis; type: functional, organism-based; conditions: Skeletal muscle tissue
How it was run: (§3)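 Male C57BL/6 mice, 9 weeks old, dosed intragastrically once daily for 4 weeks alongside vehicle controls. Heart and skeletal muscle were homogenized in RIPA buffer with protease/phosphatase inhibitors and centrifuged at 10,600 g for 20 min. About 30 µg protein was blotted for p-AMPK and p-ACC and detected by ECL.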

BEAS-2B = assay: Activation of AMPK in human BEAS-2B cells harboring wild type LKB1; type: cell-based; conditions: filed as activator
[9] = Metabolic stability in human liver microsomes assessed as intrinsic clearance preincubated for 5 mins followed by NADPH addition and measured up to 45 mins by LC/MS analysis; type: ADME, Microsome; conditions: time 50 min, read-out: CLH
How it was run: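 Compound and liver microsomes in preheated potassium phosphate buffer, held at 37 °C for 5 min. Reaction started with NADPH and stopped at 0, 5, 15, 30 and 45 min with acetonitrile containing tolbutamide internal standard. Samples centrifuged at 6000 rpm for 15 min, supernatant analysed by LC/MS. Ketanserin run as assay control. Performed by a contract lab.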

Homo sapiens [10] = species: Homo sapiens; assay: Activation of AMPK alpha2/beta2/gamma1 (unknown origin)
[11] = Induction of cardiac hypertrophy in normal lean C57BL/6 mouse assessed as increase in cardiac glycogen level at 100 mg/kg, ig administered for 4 weeks by PAS staining based analysis; type: organism-based; conditions: in vivo, po, 672 h
How it was run: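 Male C57BL/6 mice, 9 weeks old, dosed intragastrically daily for 4 weeks. After saline perfusion, organ weights and tibia length were recorded. Heart pieces were fixed in 4% paraformaldehyde, embedded in paraffin and stained with periodic acid-Schiff to show glycogen.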

Mus musculus [12] = assay: Activation of AMPK in normal lean C57BL/6 mouse assessed as increase in phosphorylated AMPK level in heart tissue at 100 mg/kg, ig administered for 4 weeks by Western blot analysis; type: functional, organism-based; how it was run: as §3
C2C12 [13] = assay: Activation of AMPK in mouse C2C12 cells with SiRNA-induced LKB1 knock down assessed as increase in ACC phosphorylation; type: cell-based
[14] = Toxicity in C57BL/6 mouse assessed as change in heart weight/tibia length ratio at 50 to 200 mg/kg, ig administered for 4 weeks; type: organism-based; conditions: in vivo, po, 672 h, dose 50-200 mg/kg
How it was run: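 Male C57BL/6 mice (6 per group) given 50, 100 or 200 mg/kg intragastrically daily for 4 weeks. Saline-perfused hearts were weighed and examined for gross morphology, with representative hearts chosen by similar body weight. Heart weight was expressed relative to body weight and to tibia length.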

[15] = Metabolic stability in human liver microsomes assessed as compound remaining preincubated for 5 mins followed by NADPH addition and measured up to 45 mins by LC/MS analysis; type: ADME, Microsome; conditions: time 50 min, read-out: Stabilty
How it was run: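 Compound was preincubated with mouse (ICR/CD-1) or human liver microsomes in potassium phosphate buffer at 37 °C for 5 min, then NADPH was added to start the reaction. Samples were quenched with acetonitrile containing tolbutamide internal standard at 0, 5, 15, 30 and 45 min. Parent compound measured by LC/MS; ketanserin served as control.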

A549 [16] = assay: Cytotoxicity against human A549 cells assessed as reduction in cell viability at 5 to 20 uM incubated for 72 hrs by MTT assay; type: cell-based; conditions: a549, 72 h, dose 5-20 µM; how it was run: as §1
[17] = Toxicity in db/db mouse assessed as effect on serum AST level at 100 mg/kg, ig administered for 10 weeks; type: organism-based; conditions: in vivo, po, 1680 h; how it was run: as §2
C2C12 [18] = assay: Activation of AMPK in mouse C2C12 cells assessed as increase in ACC phosphorylation at 10 uM by Western blotting analysis; type: cell-based; conditions: filed as activator, time 0.5-24 hrs, TDE = time-dependent effect
How it was run: (§4)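 C2C12 myoblasts differentiated in DMEM with 2% horse serum for 5-7 days until myotubes formed. Treated for 2 h, either at 10 μM or across a concentration range, or at 10 μM over a time course. RIPA lysates (~30 µg protein) blotted for p-AMPK/AMPK and p-ACC/ACC, detected by ECL. The p-AMPK/AMPK ratio is expressed as fold of the DMSO vehicle.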

H9c2 = assay: Activation of AMPK in rat H9C2 cells assessed as increase in phosphorylation of ACC at 1 to 20 uM incubated for 1 to 24 hrs by Western blot analysis; type: cell-based; conditions: dose 1-20 µM, time 1-24 hrs
How it was run: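 Rat cardiac H9C2 cells treated with a concentration range for 2 h or 4 h, or with 10 μM over a time course. Lysates blotted for phosphorylated and total AMPK and ACC, detected by ECL.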

C2C12 [19] = assay: Activation of AMPK in mouse C2C12 cells assessed as increase in AMPK phosphorylation at Thr172 residue at 10 uM measured after 2 hrs by Western blot analysis; type: cell-based; conditions: filed as activator; how it was run: as §4
[20] = Inhibition of bovine heart mitochondrial complex 1 at 5 to 20 uM measured every minute for 2 hrs by microplate reader based assay; type: tissue-based, Bos taurus; conditions: cattle, dose 5-20 µM
How it was run: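 Bovine heart mitochondria in detergent were captured on a complex I antibody-coated plate for 2 h at room temperature. Phospholipids were added, then complex I solution with compound, rotenone control or DMSO. NADH oxidation was followed as the fall in A340, read every minute for at least 2 h at 30 °C.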

Mus musculus [21] = assay: Activation of AMPK in normal lean C57BL/6 mouse assessed as increase in phosphorylated ACC level in heart tissue at 100 mg/kg, ig administered for 4 weeks by Western blot analysis; type: functional, organism-based; how it was run: as §3

Which Activity (Homo sapiens [1]) does the source give for `CC(C)(Oc1ccc(Cl)cc1)C(=O)Nc1ccc(OCc2ccc(C#N)cc2)cc1` here?
The Activity was “inactive”.

What about the Activity (A549 [2]) of the same molecule?
Its Activity is “inactive”.

And the Activity (Mus musculus [3])?
Its Activity is “inactive”.

And the Activity (Mus musculus [4])?
Its Activity is “inactive”.

And the Activity (C2C12 [5])?
Its Activity is “inactive”.

And the Activity (C2C12 [6])?
Its Activity is “Non-Toxic”.

What about the Activity [7] of the same molecule?
Its Activity is “Non-Toxic”.

And the Activity (Mus musculus [8])?
The Activity was “Active”.

And the Activity (BEAS-2B)?
The Activity was “Active”.

What about the CLint scaled [9] of the same molecule?
The CLint scaled was 1.08 L/h/kg.

And the Activity (Homo sapiens [10])?
The Activity was “inactive”.

And the Activity [11]?
Its Activity is “Non-Toxic”.

And the Activity (Mus musculus [12])?
The Activity was “inactive”.

And the Activity (C2C12 [13])?
The Activity was “inactive”.

What about the Activity [14] of the same molecule?
Its Activity is “Non-Toxic”.

What about the remaining at 0.75 h [15] of the same molecule?
The remaining at 0.75 h was 74%.

What about the Activity (A549 [16]) of the same molecule?
Its Activity is “Non-Toxic”.

What about the Activity [17] of the same molecule?
Its Activity is “Non-Toxic”.

And the Activity (C2C12 [18])?
Its Activity is “Tde”.

And the Activity (H9c2)?
The Activity was “inactive”.

And the Activity (C2C12 [19])?
The Activity was “Active”.

And the “inhibition (INH)” value [20]?
Its value is “Not Active”.

What about the Activity (Mus musculus [21]) of the same molecule?
Its Activity is “inactive”.
